Compound activity (PubChem)
CHT inh: inhibitors of human choline transporter CHT; B-score at 10 µM; Q9GZV3; CHT-expressing cells, membrane potential dye, choline response; hits give low values; 310,000 compounds, 0.86% hits;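 active means B-score over 3 SD under the library average, and starting fluorescence ratio not unusually high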;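 further: choline stimulus applied at its EC90 after an EC20 pre-addition; B-score computed on integrated fluorescence ratio after choline addition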
CHT allo act: allosteric activators of human choline transporter CHT; CHT-expressing cells, membrane potential dye, choline EC20; hits give high values; LV-AA mutant CHT in HEK293 cells; Q9GZV3; AID 488977; 310,000 compounds, 0.49% hits; B-score at 10 µM;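 active means initial fluorescence not abnormally high and integrated response B-score, plate-corrected, over 3 SD above library mean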
GPR7 antagonist: human neuropeptides B/W receptor 1 antagonism. GPR7-expressing cells, fluorescence antagonist assay. 290,000 compounds, 1.1% hits. P48145. inhibition, % at 4.4 µM; in the data active means inhibition above about 16%, passing the limit was not always enough;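 further: cells stimulated with the agonist NPW; 0% = agonist with vehicle and 100% = vehicle without agonist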
Target sequence (P48145 whole entry, looked up): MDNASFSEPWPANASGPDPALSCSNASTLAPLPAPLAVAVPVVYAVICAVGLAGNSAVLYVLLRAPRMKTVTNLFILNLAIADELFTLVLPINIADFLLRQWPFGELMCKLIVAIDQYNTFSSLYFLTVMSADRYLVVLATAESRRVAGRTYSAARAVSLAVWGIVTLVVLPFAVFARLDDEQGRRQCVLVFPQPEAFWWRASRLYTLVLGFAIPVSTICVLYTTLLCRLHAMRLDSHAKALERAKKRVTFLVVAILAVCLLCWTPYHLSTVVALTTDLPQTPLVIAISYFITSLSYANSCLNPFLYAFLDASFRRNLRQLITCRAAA
DSG3 Ab inh: human desmoglein-3 autoantibody binding inhibition; P32926; DSG3-coupled beads, scFv-anti-DSG3-GFP binding, flow cytometry; hits give low values; binding (percent of control), % at 10 µM; 310,000 compounds, 0.48% hits; AID 588358;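 active means binding more than 3 SD below its plate's average and above zero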;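 further: hits lower antibody fragment binding to DSG3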
pCIP destab: compounds decreasing mouse p/CIP protein stability; decrease of EGFP signal, % at 10 µM; 290,000 compounds, 0.01% hits; F442A p/CIP-EGFP cells, EGFP fluorescence, 16 h;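 active means EGFP signal decrease of at least 30% at 10 µM or well 3 SD below plate mean, unless failing retest; inactive means the rest, including hits failing retest or dose response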
T cell HTS: T cell immune modulation candidate. 2C CD8+ T cell-vesicle binding, flow cytometry; hits give low values. response (vesicle binding), % at 7 µM. 330,000 compounds, 0.068% hits. AID 2052;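 active means response, share of CD8 T cells binding vesicles, and their 90th percentile fluorescence all below set limits, cut at about 80% in these data, passing the limit was not always enough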;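 further: values below 100% mean blocked vesicle binding to the CD8+ T cells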
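material = purified 2C TCR transgenic mouse naive CD8+ T cells | controls = Unloaded micro-vesicles (low), QL9 vesicles with 0.7% DMSO (high) | detection = cytometric PE anti-B7-1 and Alexa647 anti-CD8 signals after 1% paraformaldehyde fixation | incubation = binding step 1.5 h, 37 °C, antibody labelling 20 min, ice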
CHT activ conf: confirmation of human choline transporter (CHT) activators. shares compounds with CHT allo act. CHT-expressing cells, membrane potential dye fluorescence (FDSS); % of choline EC20–EC90 response window; HEK293 expressing CHT LV-AA mutant; choline added at its EC20. activation, % at 10 µM. 2,500 compounds, 91% hits. AID 504833;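 active means primary screen active, with duplicate mean activation above negative control mean plus 3 SD, cut at about 11% in these data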
HEK293 MP dye: activity in parental HEK293 cells lacking CHT | shares compounds with CHT allo act | membrane potential dye fluorescence (FDSS); measured after EC20 choline addition | ratio readout change at 10 µM, hits read low | 2,500 compounds, 62% hits;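 active means duplicate-averaged ratio beyond 3 SD from buffer wells, up or down, though filed actives are nearly all decreases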
Active calls of the source: *; i = inactive; nt = not tested or not shown. An excerpt weighted towards active compounds, which were near 2.3% of everything screened.

SMILES	CHT inh	CHT allo act	GPR7 antagonist	DSG3 Ab inh	pCIP destab	T cell HTS	CHT activ conf	HEK293 MP dye
O=S(=O)(NCc1c(Cl)cccc1Oc1ccccc1)c1ccc(F)cc1	i	i	13.1	108.7	-8.2	453.1	0.8	i
COc1ccc(-c2nc3cnccn3c2Nc2ccc3c(c2)OCO3)cc1	i	6.35*	6.3	98.9	-7.3	501.1	48.1*	-29.4*
CCCCCCCn1c(=N)n(CC(O)c2ccco2)c2ccccc21 (centres undefined)	i	i	17.3	169.6	-6.8	124.7	nt	nt
CC1=C(C(=O)N2CCOCC2)CC(CC(=O)NCC2CCCCC2)C(=O)N1Cc1ccccc1 (centres undefined)	nt	nt	nt	104.6	nt	nt	nt	nt
Cc1c(C(=O)N/N=C/c2cccnc2)sc(=S)n1C	i	i	-1.6	95.2	0.7	262.3	41.2*	-40.6*
O=P(c1ccccc1)(c1ccccc1)C(c1ccccn1)P(=O)(c1ccccc1)c1ccccc1	i	8.49*	-6.1	102.0	10.1	579.2	33.9*	i
CCC1(C(N)=O)CC2C=CC1C2 (centres undefined)	nt	nt	nt	89.1	nt	nt	nt	nt
CC1(C)NC(=O)N(CC(=O)OCc2cc(=O)n3cc(Br)ccc3n2)C1=O	i	i	6.6	103.3	-5.0	302.4	nt	nt
Cc1cccn2c(=O)c(C=C(C#N)C#N)c(N3CCN(C)CC3)nc12	i	8.46*	-15.0	108.9	-16.4	204.7	56.2*	-65.3*
CCN1C(N(C)CCc2cccs2)=N[C@@H](c2ccccc2)C(C(=O)OC)=C1C	i	13*	23.4	116.6	-31.5	339.8	25.5*	i
CC1(C)Cc2c(sc3nc(NCCN4CCOCC4)n4ncnc4c23)CO1	i	6.46*	-14.9	112.1	-4.3	410.3	62.2*	-61.8*
COc1cc(CNC2CCCC2)cc(Cl)c1OCc1ccccc1Cl	i	i	8.7	102.2	-1.4	349.7	nt	nt
C/C(=N\NC(=O)c1c(C)nc2ccccn12)c1ccco1	i	10.2*	-0.6	100.1	3.1	270.1	15.3*	i
CC(Oc1ccccc1)C(=O)N1CCC2(CC1)Oc1ccc(Cl)cc1C(=O)C21CC(c2ccccc2)=NO1 (centres undefined)	i	i	nt	nt	nt	460.3	nt	nt
CC1(C)OCC(N)(CO)CO1	nt	nt	nt	110.9	nt	nt	nt	nt
Cc1ccc(Cl)cc1N1CCN(C(=O)Cc2c(C(=O)O)[nH]c3ccccc23)CC1	i	i	-6.3	103.5	-4.4	382.2	nt	nt
CC(=O)c1cccc(Nc2nc(=O)c3cccnc3s2)c1	i	6.96*	-1.0	96.7	-5.8	252.7	48.4*	-43.8*
OC1CCN(c2c3c(nc4cc(-c5cccc(F)c5)nn24)CCCC3)CC1	i	i	7.2	96.4	-2.3	171.4	nt	nt
CC(C)(CCC(=S)N1CCOCC1)c1ccccc1	nt	nt	nt	92.5	nt	nt	nt	nt
CN(C)CCNc1nc2c(c(=O)[nH]c(=O)n2C)n1CC(O)COc1ccc(Cl)cc1Cl (centres undefined)	i	8.89*	2.0	108.1	-2.5	432.2	50.8*	-45.2*
COc1ccc(CN2CCC(N(CCc3ccccc3)Cc3ccccc3)CC2)c(OC)c1	i	i	16.5	109.3	-0.1	216.2	22.2*	i
O=C(CC1C[C@H](C(=O)N2CCOCC2)[C@@]2(CCC3CCCC3)c3[nH]c4ccccc4c3CCN2C1=O)NCc1ccco1 (some centres undefined)	nt	nt	nt	93.0	nt	282.5	nt	nt
S=C(NCCc1ccccc1)Nc1ccc(Cl)cc1	i	i	-12.4	nt	0.7	347.4	nt	nt
Cc1cc(/C=C2/C(=N)N3C(=NC2=O)SN=C3S(C)(=O)=O)c(C)n1-c1ccccc1F	i	7.61*	3.6	88.2	14.0	228.8	-16.6	i
COc1cc(/C=C2\CCn3c2nc2cc(C(=O)O)ccc2c3=O)ccc1OC(F)F	i	i	-4.6	95.1	-4.3	97.1	26.4*	-32.3*
SMILES	CHT inh	CHT allo act	GPR7 antagonist	DSG3 Ab inh	pCIP destab	T cell HTS	CHT activ conf	HEK293 MP dye
CCOC(=O)C1(CCOc2ccccc2)CCN(Cc2ccc(-n3cccn3)cc2)CC1	i	6.31*	-0.1	99.3	-12.5	105.4	27.4*	i
CCOc1ccccc1C1NC(=O)c2ccccc2N1 (centres undefined)	nt	nt	nt	82.3	nt	nt	nt	nt
COc1ccc(N2CCN(C(=O)c3ccc4c(c3)CCN4S(C)(=O)=O)CC2)cc1	nt	nt	nt	99.6	nt	nt	nt	nt
Cc1cc(C)n2ncc(C(=O)NCc3cccnc3)c2n1	i	i	7.9	nt	6.1	68.8	41.5*	-37.8*
CCN1CCN(S(=O)(=O)c2ccc(Cl)c(C(=O)N(C)Cc3ccc(C(C)(C)C)cc3)c2)CC1	nt	nt	nt	109.9	nt	nt	nt	nt
Cc1ccccc1C[n+]1cccc2ccccc21	i	7.01*	nt	103.6	nt	198.2	52.4*	-42.1*
CCc1nc2ccc(Cc3ccc4nc(CC)[nH]c4c3)cc2[nH]1	i	7.11*	2.5	106.6	-8.4	126.9	48.5*	-51.6*
Cc1ccc(S(=O)(=O)NCc2ccccc2)cc1C(=O)NCc1ccncc1	nt	nt	nt	99.3	nt	nt	nt	nt
CC(OC(=O)[C@@H](NS(=O)(=O)c1ccccc1)C(C)C)C(=O)c1c(N)n(C)c(=O)n(C)c1=O (some centres undefined)	nt	nt	nt	111.9	nt	nt	nt	nt
Cc1ccc(C)c(Nc2ncnc(N)c2[N+](=O)[O-])c1	i	i	-5.4	29.3	-25.1	272.2	nt	nt
Cc1cccc(OCC(=O)N2CCc3ccccc3C2)c1C	nt	nt	nt	105.5	nt	nt	nt	nt
CCN1CCN(c2nc3c(C)cccn3c(=O)c2C=C(C#N)C#N)CC1	i	7.28*	8.3	113.2	-12.2	172.7	50.0*	-60.7*
COc1cccc(C2=CC(c3ccc(N(C)C)cc3)n3nnnc3N2)c1 (centres undefined)	i	i	13.2	99.7	-28.4	592.6	nt	nt
Cn1nnnc1SCCNCc1ccccc1OCc1ccc(Cl)cc1	i	i	10.3	82.8	-11.0	i	nt	nt
COc1ccc(C(=O)NCc2nnc(SCC(=O)Nc3ccccc3OC)o2)cc1	i	i	-1.4	107.0	-3.3	175.4	nt	nt
O=C(COc1ccc([N+](=O)[O-])cc1)Nc1ccc2c(c1)CCC2	nt	nt	nt	116.5	nt	346.4	nt	nt
CCCN1C(=O)c2ccc(C(=O)Nc3cc(C)on3)cc2C1=O	i	i	8.3	nt	-16.0	678.0	21.1*	-27.2*
Nc1nc(N=Nc2ccc(O)cc2)cc(=O)[nH]1	nt	nt	nt	109.2	nt	nt	nt	nt
CCOC(=O)c1c(C)[nH]c(C(=O)COC(=O)CCNS(=O)(=O)c2ccc(NC(C)=O)cc2)c1C	nt	nt	nt	nt	nt	687.5	nt	nt
CC(C)CC(NC(=O)OC(C)(C)C)c1cn([C@@H](CCCCNC(=O)OC(C)(C)C)C(=O)N2CCN(C(=O)OC(C)(C)C)CC2)nn1 (some centres undefined)	i	i	-12.8	101.8	3.4	nt	nt	nt
